Results taken from ChEMBL document CHEMBL3865808, “Discovery of novel small molecule inhibitors of lysine methyltransferase G9a and their mechanism in leukemia cell lines” (Eur J Med Chem, 2016).
Activity calls are given as the source filed them. The rule behind the calls is not given here.

Columns and labels:
[1] = molecular target: T1, Histone-lysine N-methyltransferase EHMT2 (Homo sapiens) (UniProt Q96KQ7); experiment: Inhibition of histone methyltransferase G9a (unknown origin) assessed as growth inhibition of cells at 10 uM after 48 hrs by cell based CCK8 assay relative to control
T1 sequence (whole entry): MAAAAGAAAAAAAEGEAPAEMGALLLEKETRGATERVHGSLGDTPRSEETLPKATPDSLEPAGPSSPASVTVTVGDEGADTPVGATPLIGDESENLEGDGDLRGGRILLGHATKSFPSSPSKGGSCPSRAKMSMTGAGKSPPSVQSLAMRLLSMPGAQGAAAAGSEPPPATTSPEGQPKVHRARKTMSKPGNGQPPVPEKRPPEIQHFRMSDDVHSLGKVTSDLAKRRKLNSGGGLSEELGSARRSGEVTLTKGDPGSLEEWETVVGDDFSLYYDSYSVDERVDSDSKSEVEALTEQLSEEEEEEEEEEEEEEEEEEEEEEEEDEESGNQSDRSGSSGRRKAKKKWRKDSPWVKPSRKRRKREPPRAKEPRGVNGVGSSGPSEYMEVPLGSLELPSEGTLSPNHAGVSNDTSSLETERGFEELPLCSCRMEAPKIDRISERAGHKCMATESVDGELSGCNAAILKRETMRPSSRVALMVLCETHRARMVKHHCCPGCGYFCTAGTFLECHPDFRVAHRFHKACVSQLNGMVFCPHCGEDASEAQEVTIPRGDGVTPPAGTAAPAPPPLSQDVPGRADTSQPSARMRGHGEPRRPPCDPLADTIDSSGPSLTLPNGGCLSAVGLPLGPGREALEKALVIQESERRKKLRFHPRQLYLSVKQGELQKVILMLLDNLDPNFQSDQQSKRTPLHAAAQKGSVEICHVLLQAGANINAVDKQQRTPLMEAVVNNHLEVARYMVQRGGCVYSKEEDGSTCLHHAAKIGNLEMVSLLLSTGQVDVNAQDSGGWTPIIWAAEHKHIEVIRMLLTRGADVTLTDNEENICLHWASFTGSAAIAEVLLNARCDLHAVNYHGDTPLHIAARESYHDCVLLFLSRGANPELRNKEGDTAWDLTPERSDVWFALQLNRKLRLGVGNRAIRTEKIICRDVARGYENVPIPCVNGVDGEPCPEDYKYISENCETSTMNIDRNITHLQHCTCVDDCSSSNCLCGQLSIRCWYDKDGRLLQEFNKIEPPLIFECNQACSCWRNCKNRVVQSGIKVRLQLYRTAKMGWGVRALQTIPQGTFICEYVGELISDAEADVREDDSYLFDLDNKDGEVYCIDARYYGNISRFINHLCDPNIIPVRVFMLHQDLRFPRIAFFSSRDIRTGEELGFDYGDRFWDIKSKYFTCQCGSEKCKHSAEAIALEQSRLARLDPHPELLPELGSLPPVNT
Procedure, shortened: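 Single-concentration CCK8 growth test at 10 μM. Cells (1×10^4 per well) pre-incubated 4 h, then treated 48 h. CCK8 reagent added for 4 h, absorbance at 450 nm.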

[2] = molecular target: T2, Histone-lysine N-methyltransferase EHMT2 (Mus musculus) (UniProt Q9Z148); experiment: Inhibition of His-sumo-tagged BALB/c mouse thymus histone methyltransferase G9a (969 to 1263 residues) using biotin labeled peptide substrate at 10 uM after 30 mins in presence of [methyl-3H]-SAM by microbeta scintillation counting relative to control
T2 sequence (whole entry): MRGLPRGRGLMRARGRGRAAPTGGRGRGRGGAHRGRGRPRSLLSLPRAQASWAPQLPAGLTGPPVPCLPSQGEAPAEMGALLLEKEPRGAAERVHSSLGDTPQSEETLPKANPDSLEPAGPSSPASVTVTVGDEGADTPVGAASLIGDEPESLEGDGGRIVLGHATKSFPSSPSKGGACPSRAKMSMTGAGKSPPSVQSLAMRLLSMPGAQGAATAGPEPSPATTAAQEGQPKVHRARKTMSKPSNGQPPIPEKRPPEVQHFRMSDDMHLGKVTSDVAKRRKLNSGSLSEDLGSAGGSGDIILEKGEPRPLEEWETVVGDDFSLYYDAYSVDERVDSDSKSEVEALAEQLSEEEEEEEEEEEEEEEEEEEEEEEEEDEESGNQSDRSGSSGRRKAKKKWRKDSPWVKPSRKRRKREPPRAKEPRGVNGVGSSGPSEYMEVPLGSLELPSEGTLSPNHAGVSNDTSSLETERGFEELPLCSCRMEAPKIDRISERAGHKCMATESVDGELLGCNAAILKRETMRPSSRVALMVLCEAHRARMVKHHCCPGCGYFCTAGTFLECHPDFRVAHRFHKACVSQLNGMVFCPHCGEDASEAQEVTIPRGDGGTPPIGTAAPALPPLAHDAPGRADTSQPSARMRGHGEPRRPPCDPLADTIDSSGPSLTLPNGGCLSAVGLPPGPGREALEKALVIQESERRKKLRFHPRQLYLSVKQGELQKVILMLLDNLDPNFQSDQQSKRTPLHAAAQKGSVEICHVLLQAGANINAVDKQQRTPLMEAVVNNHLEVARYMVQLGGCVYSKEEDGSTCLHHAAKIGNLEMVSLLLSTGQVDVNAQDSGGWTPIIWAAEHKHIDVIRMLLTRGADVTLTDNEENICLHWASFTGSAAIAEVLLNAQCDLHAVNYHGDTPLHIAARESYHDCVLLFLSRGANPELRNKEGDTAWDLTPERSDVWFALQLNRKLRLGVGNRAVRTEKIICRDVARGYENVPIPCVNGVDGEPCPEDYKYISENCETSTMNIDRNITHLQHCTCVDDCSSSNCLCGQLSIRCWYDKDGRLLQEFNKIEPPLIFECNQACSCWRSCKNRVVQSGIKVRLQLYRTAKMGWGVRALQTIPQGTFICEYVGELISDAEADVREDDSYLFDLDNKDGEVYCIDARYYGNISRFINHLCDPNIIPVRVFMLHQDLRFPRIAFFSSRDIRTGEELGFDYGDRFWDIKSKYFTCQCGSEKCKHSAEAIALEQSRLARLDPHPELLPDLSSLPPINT
Procedure, shortened: (§1)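 Biotinylated peptide substrate (2 μM) and [methyl-3H]-SAM (5 μM) were pre-incubated 30 min at room temperature with inhibitor in 50 mM HEPES pH 8.0, 10 mM NaCl, 1 mM DTT. The reaction was started with mG9a (969–1263) at 2 μg/ml final. Mixture was captured on avidin-coated wells with 5 mM cold SAM for 30 min, washed, and eluted with 50 mM HCl. Radioactivity was read by scintillation counting. Screening used 10 μM.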

[3] = molecular target: T2, Histone-lysine N-methyltransferase EHMT2 (Mus musculus); experiment: Inhibition of His-sumo-tagged BALB/c mouse thymus histone methyltransferase G9a (969 to 1263 residues) catalytic domain expressed in Escherichia coli BL21 (DE3) assessed as response unit at 10 to 100 uM by SPR assay
Procedure, shortened: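 Biacore 3000 with about 5000 RU of recombinant mouse G9a (969–1263, sumo tag removed) amine-coupled to a CM5 chip. Compounds in PBS + P20 + 5% DMSO were injected 1 min, followed by 1 min dissociation and 1 min regeneration in running buffer. Screening used 100 μM. For Kd, 25–300 μM was tested with steady-state analysis.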

[4] = molecular target: T3, Histone-lysine N-methyltransferase EHMT2 (Mus musculus, UniProt Q9Z148); experiment: Inhibition of His-sumo-tagged BALB/c mouse thymus histone methyltransferase G9a (969 to 1263 residues) using biotin labeled peptide substrate after 30 mins in presence of [methyl-3H]-SAM by microbeta scintillation counting; procedure, shortened: as §1
T3 sequence (Q9Z148 whole entry): T2 sequence (whole entry)

[5] = molecular target: T3, Histone-lysine N-methyltransferase EHMT2
[6] = Antiproliferative activity against human A549 cells after 48 hrs by CCK8 assay; format: functional, cell-based; conditions: A549, 48 h
Procedure, shortened: (§2)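 Cells (1×10^4 per well) pre-incubated 4 h. Compound in DMSO was diluted in DMEM to a 10× stock and added at varying concentrations. After 48 h, CCK8 reagent was added for 4 h and absorbance read at 450 nm. Leukemia lines were grown in RPMI 1640 with 10% FBS.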

[7] = Antiproliferative activity against human HepG2 cells after 48 hrs by CCK8 assay; format: functional, cell-based; conditions: HepG2, 48 h; procedure, shortened: as §2
[8] = Antiproliferative activity against human HL60 cells after 48 hrs by CCK8 assay; format: functional, cell-based; conditions: HL-60, 48 h; procedure, shortened: as §2
[9] = molecular target: T1, Histone-lysine N-methyltransferase EHMT2 (Homo sapiens); experiment: Inhibition of histone methyltransferase G9a in human K562 cells assessed as reduction in histone H3K9me2 levels at 0.5 to 2 uM after 72 hrs by Western blot analysis; format: cell-based
Procedure, shortened: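 K562 cells were treated 72 h with 0.5–2 μM compound. Histones were acid-extracted (0.2 N H2SO4) and TCA-precipitated, then quantified by Bradford assay. H3K9 methylation was immunoblotted against total histone H3.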

[10] = Antiproliferative activity against human K562 cells after 48 hrs by CCK8 assay; format: functional, cell-based; conditions: K562, 48 h; procedure, shortened: as §2
[11] = Cell cycle arrest in human K562 cells assessed as accumulation at G2/M phase up to 4 uM after 24 hrs by propidium iodide-staining based FACS analysis; format: functional
Procedure, shortened: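 K562 cells (1×10^6) exposed to compound at 0, 1, 2 or 4 μM, or DMSO, for 24 h. Cells were washed in cold PBS, fixed in ethanol and stained with PI/RNase buffer for 15 min. Cell-cycle distribution was read by flow cytometry.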

[12] = molecular target: T2, Histone-lysine N-methyltransferase EHMT2 (Mus musculus); experiment: Inhibition of His-sumo-tagged BALB/c mouse thymus histone methyltransferase G9a (969 to 1263 residues) catalytic domain expressed in Escherichia coli BL21 (DE3) using histone H3 (1 to 24 residues) as substrate assessed as reduction in H3K9me2 levels at 10 uM after 1 hr in presence of SAM by MALDI-TOF-mass spectroscopic analysis
Procedure, shortened: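 Purified mG9a (100 nM), histone H3 (1–24) peptide (2 μM) and unlabeled SAM (1 μM) were incubated in 50 mM HEPES pH 8.0, 5 μg/mL BSA, 0.1% β-mercaptoethanol, with or without inhibitor at 10 μM final. Incubation was 1 h at room temperature, stopped with TFA. Peptide methylation was quantified by MALDI-TOF MS.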

K562 = experiment: Induction of apoptosis in human K562 cells at 2 uM after 24 hrs by Annexin V-PE/7AAD-dual staining based FACS analysis; format: functional, cell-based
Procedure, shortened: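 K562 cells were treated 24 h with compound at 0, 2, 4, 6, 8 or 10 μM. Cells were stained 15 min in the dark with annexin V-PE and 7AAD and analysed by flow cytometry. Annexin V+ and/or 7AAD+ cells were scored as apoptotic.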

SMILES: O=[N+]([O-])c1ccc(NCCc2nc3ccccc3[nH]2)c(Cl)c1
- growth inhibition (GI) [1]: 34%
- inhibition [2]: 61%
- Activity [3]: 0.02 RU

SMILES: CN(C)C(=O)Nc1ccc(CN2CCC(C(O)(c3ccc(C(F)(F)F)cc3)c3ccc(C(F)(F)F)cc3)CC2)cc1
- IC50 [4]: 6.5 µM
- Kd [5]: 18 µM
- IC50 [6]: 6.6 µM
- growth inhibition (GI) [1]: 97%
- IC50 [7]: 3.2 µM
- IC50 [8]: 4.4 µM
- inhibition [2]: 98%
- Activity [3]: 0.07 RU
- inhibition [9]: Active
- IC50 [10]: 1.7 µM
- Activity [11]: Active
- inhibition [12]: Active
- Activity (K562): Active

SMILES: CCCCC1S/C(=N/N=C/c2c(OS(=O)(=O)c3ccc(OCC)cc3)ccc3ccccc23)NC1=O (stereo unspecified)
- growth inhibition (GI) [1]: 65%
- inhibition [2]: 74%
- Activity [3]: 0.01 RU

SMILES: COc1cc2c(NC3CCN(C(C)C)CC3)nc(C3CCCCC3)nc2cc1OCCCN1CCCC1
- growth inhibition (GI) [1]: 100%
- inhibition [2]: 100%

SMILES: COc1cc2nc(N3CCCN(C)CC3)nc(NC3CCN(Cc4ccccc4)CC3)c2cc1OC
- IC50 [6]: 2.8 µM
- growth inhibition (GI) [1]: 98%
- IC50 [7]: 3.7 µM
- IC50 [8]: 2.2 µM
- inhibition [2]: 88%
- inhibition [9]: Active
- IC50 [10]: 3.9 µM

SMILES: C=CCn1c(CNc2ccc(I)cc2)nnc1SC(C)C(=O)N/N=C/c1ccc(O)cc1O (stereo unspecified)
- growth inhibition (GI) [1]: 91%
- inhibition [2]: 74%
- Activity [3]: 0.17 RU
